SIAE inh: human SIAE inhibition, primary screen. SIAE FP-Rh probe binding, fluorescence polarization. inhibition, % at 9.66 µM. actives 0.69% (n = 370,000). AID 1053197;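 active = inhibition above a cutoff: mean of compounds within the control limits plus 3 SD of those, cut at about 17% in these data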
HTRA1 inh: HTRA1 (human) protease inhibition; actives 0.5% (n = 340,000); recombinant HTRA1, FP-rhodamine activity-based probe, fluorescence polarization; inhibition, % at 5.96 µM; AID 504803; Q92743; in the data active = inhibition above about 36%
PRMT1 inh: inhibitors of human PRMT1; Q99873; recombinant PRMT1, activity-based probe fluorescence polarization; inhibition, % at 2.79 µM; actives 1.3% (n = 370,000); AID 652257;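 active = inhibition above about 21% made by adding two undisclosed values, limit read from the data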
Target sequence (Q99873 whole entry, looked up): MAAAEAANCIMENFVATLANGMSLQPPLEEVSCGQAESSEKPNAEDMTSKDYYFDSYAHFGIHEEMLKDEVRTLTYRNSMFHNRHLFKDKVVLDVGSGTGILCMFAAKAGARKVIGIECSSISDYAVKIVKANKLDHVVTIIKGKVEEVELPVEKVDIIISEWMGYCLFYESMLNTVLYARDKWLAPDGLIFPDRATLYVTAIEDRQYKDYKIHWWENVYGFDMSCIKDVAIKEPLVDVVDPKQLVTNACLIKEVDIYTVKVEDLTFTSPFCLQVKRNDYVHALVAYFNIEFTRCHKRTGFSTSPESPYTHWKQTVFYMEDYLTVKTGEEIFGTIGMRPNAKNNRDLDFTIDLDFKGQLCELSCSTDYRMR
ABHD4 inh: inhibitors of mouse ABHD4; purified mABHD4, FP-Rh probe fluorescence polarization; actives 0.54% (n = 370,000); AID 720543; Q8VD66; inhibition, % at 8.92 µM;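 active = inhibition exceeding the mean over every tested compound plus 3 SD, cut at about 30% in these data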
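Test system: mABHD4 protein; Read-out basis: % inhibition; Incubation: 45 min + 60 min at 25 °C; Repeats: single replicate; Technique: fluorescence polarization with parallel and perpendicular emission, 525/598 nm; Compound: 8.92 µM, single dose; Benchmarks: full inhibition S159A mutant plus DMSO, zero as sample-well median.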
TCR CD3 inh: inhibitors of human TCR-CD3 interaction | TAMRA-labeled TCR probe fluorescence, biochemical | inhibition, % at 9.4 µM | actives 0.37% (n = 360,000) | AID 651800; in the data active = inhibition above about 19%;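 note: recombinant mutant TCR 2C K166C tagged with TAMRA read by polarization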
PRMT1 confirm: confirmation of human PRMT1 inhibitors; actives 42% (n = 3,300); inhibition, % at 2.79 µM; recombinant His-PRMT1, activity-based probe fluorescence polarization; shares compounds with PRMT1 inh;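 active = mean inhibition across replicates above the hit cutoff derived for the earlier primary screen, cut at about 22% in these data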
Of the large screens only hits and unclear results are named; the others gave an inactive call (follow-up assays come after a bar, where shown). In the library only some 2.7% were active in any assay of this set; here they are far more common.

O=C1CCCC2=C1Sc1ccccc1N2	PRMT1 inh 37 (no result: HTRA1 inh) | PRMT1 confirm inactive
Nc1ccc(N2CCCC2)c(S(=O)(=O)Nc2cccc(C(F)(F)F)c2)c1	PRMT1 inh 47.0 | PRMT1 confirm inactive
CO[C@@]1(NC(=O)C2SC(=C(C(N)=O)C(=O)O)S2)C(=O)N2C(C(=O)O)=C(CSc3nnnn3C)CS[C@@H]21 (stereo not given in full)	PRMT1 inh 37.4 | PRMT1 confirm inactive
COC(=O)[C@@]1(Sc2ccc(C)cc2)CC(=O)N[C@@H]1c1ccco1	PRMT1 inh 52 (no result: HTRA1 inh) | PRMT1 confirm inactive
O=C(O)CCCN1C(=O)/C(=C\c2ccc(-c3nc4ccccc4s3)o2)SC1=S	PRMT1 inh 49 | PRMT1 confirm inactive
CC(=O)Nc1ccc(SC[C@H](Cc2ccccc2)N2CC[C@@H](O)CCC2=O)cc1	none
S=C1NC2(CCCCC2)NN1c1ccccc1	none
c1ccc(CNc2nc(NCC3CC3)nc3cc(-c4ccccc4)sc23)cc1	none (no result: HTRA1 inh)
CCOC(=O)N1CCN(C(=O)CNS(=O)(=O)c2cccs2)CC1	none
Cc1ccccc1S(=O)(=O)N1C(c2ccc(Cl)cc2)CC=C(C(=O)O)C1c1cccc(Cl)c1 (stereo not given)	none (no result: HTRA1 inh)
Cc1ccc(C(=O)NCCCCNC(=O)c2ccc(C)o2)o1	none
Cc1ccccc1C1(CCN2CCCCC2)CCOC(C)(C)C1 (stereo not given)	none
O=C(O)/C=C/C(=O)Nc1ccccc1-c1ccccc1NC(=O)/C=C/C(=O)O	PRMT1 inh 53 | PRMT1 confirm 26
O=C(CSc1ccccn1)N1CCN(c2cccc(Cl)c2)CC1	PRMT1 inh 46.8 | PRMT1 confirm 53.0
Cc1nnc(SCC(=O)Nc2cc(S(=O)(=O)N3CCOCC3)ccc2C)s1	none
CCOC(=O)C1=C(C)N=c2s/c(=C/c3ccc(OCC(=O)O)cc3)c(=O)n2C1c1ccc(F)cc1 (stereo not given)	PRMT1 inh 36.7 | PRMT1 confirm inactive
O=C(O)/C=C/C(=O)Nc1ccccc1SC(F)(F)F	PRMT1 inh 61 | PRMT1 confirm 36
O=C(CCCC(=O)N/N=C\c1ccccn1)N/N=C\c1ccccn1	none
S=c1nccc(-c2ccc(Cl)cc2)[nH]1	PRMT1 inh 26 (no result: HTRA1 inh) | PRMT1 confirm 27
Cc1csc(=O)n1CC(=O)OCC(=O)NCc1ccc(F)cc1	none
COc1ccc(NC(=O)C2CSC(C)(C)N2C=O)cc1 (stereo not given)	none
NC(=O)CC(NSc1ccccc1[N+](=O)[O-])C(=O)O (stereo not given)	PRMT1 inh 34 | PRMT1 confirm 23
Cc1ccc2c(nc3s/c(=C\c4ccc(-c5ccccc5C(=O)O)o4)c(=O)n32)c1C	PRMT1 inh 29.0 | PRMT1 confirm inactive
CCN1/C(=C/C=C/c2sc3ccccc3[n+]2CC)Sc2ccccc21	none (no result: SIAE inh, PRMT1 inh, ABHD4 inh, TCR CD3 inh)
COc1ccccc1NS(=O)(=O)c1cc(N2Cc3ccccc3C2=N)ccc1N1CCOCC1	PRMT1 inh 26.5 | PRMT1 confirm inactive
COCCNC(=O)CC(c1ccccc1)c1ccccc1	none
C=CCSC1=C(C#N)C(c2ccccc2Cl)CC(=O)N1 (stereo not given)	PRMT1 inh 45.5 | PRMT1 confirm inactive
O=C(Cc1c[nH]c2ccccc12)Nc1ccc(Nc2cccnc2)c(-c2ccc(OC(F)(F)F)cc2)c1	none (no result: HTRA1 inh)
S=c1[nH]c(-c2ccccc2)cn1/N=C/c1cccs1	PRMT1 inh 45 | PRMT1 confirm 22
O=Cc1ccc(-c2cccc(C(=O)O)c2)o1	none
O=C(NC1CCCCC1)C(c1cccc2ccccc12)n1c(=O)c(-c2ccco2)nc2ccccc21 (stereo not given)	PRMT1 inh 29.4 (no result: HTRA1 inh) | PRMT1 confirm inactive
CC(=O)Nc1ccc(S[C@@H](CCN2CC[C@H](C(C)(C)C)CCC2=O)c2ccccc2)cc1	PRMT1 inh 44.9 | PRMT1 confirm 60.6
CCCCc1ccc(CC(=O)Nc2cc(S(=O)(=O)N3CCOCC3)ccc2O)cc1	PRMT1 inh 32 | PRMT1 confirm inactive
Cc1cc2oc(=O)cc(-c3cc4ccccc4o3)c2cc1O	none
COc1ccccc1CCNC(C)CCc1ccc(O)cc1 (stereo not given)	none
CCOC(=O)c1sc(N(Cc2ccccc2)C(=O)COC(=O)c2ccccc2O)nc1C	none
O=C(O)c1cccc(-n2c(O)c(C=C3N=c4ccccc4=N3)sc2=S)c1	PRMT1 inh 31 | PRMT1 confirm inactive
C[C@@H]1ON(C)[C@H]2C[C@H]3c4[nH]c5cccc(-c6ccc7c(c6)OCO7)c5c4CCN3C(=O)[C@@H]12	none (no result: HTRA1 inh)
CC(=O)O[C@]1(C(C)=O)CCC2C3C=C(C)C4=CC(=O)CC[C@]4(C)C3CC[C@@]21C (stereo not given in full)	none
COc1ccc(OCC(O)CN2CC(C)OC(C)C2)cc1 (stereo not given)	none
O=C(Nc1cccc(F)c1)OCCN1CCCC12CCC(c1ccccc1)CC2 (stereo not given)	none (no result: HTRA1 inh, TCR CD3 inh)
COc1ccc(C2Nc3ccccc3C(=O)N2Cc2ccc(C)o2)cc1COc1c(C)cccc1C (stereo not given)	PRMT1 inh 39 (no result: HTRA1 inh, TCR CD3 inh) | PRMT1 confirm inactive
Cc1ccc(NC2=C/C(=N/S(=O)(=O)c3cccs3)c3ccccc3C2=O)cc1C	none
COC(=O)C1=C(C)N(Cc2ccc(C(F)(F)F)cc2)C(=NCc2ccccc2)NC1c1cccc(C(F)(F)F)c1 (stereo not given)	none (no result: HTRA1 inh)
CC(=O)NC1C(=O)N=C(SCC(=O)Nc2ccc(C(F)(F)F)cc2Cl)NC1=O (stereo not given)	PRMT1 inh 38 | PRMT1 confirm inactive
CCOC(=O)C1=CCN(S(=O)(=O)c2ccc(Br)cc2)C1c1ccc(Br)cc1 (stereo not given)	none (no result: HTRA1 inh)
CC(=C/c1ccccc1)/C=N/n1c(C)n[nH]c1=S	none
Cc1cc2nc(-c3ccco3)c(Cc3ccccc3C(F)(F)F)n2c(C)c1Br	PRMT1 inh 35.7 (no result: HTRA1 inh) | PRMT1 confirm inactive
Cn1cc(-c2ccccc2C(=O)O)c(=O)c2cc(Cl)ccc21	none
Cc1ccc(N2NC(=O)/C(=C/c3ccc(-c4ccc(Cl)c(C(=O)O)c4)o3)C2=O)cc1C	none
CCOC(=O)[C@H]1[C@H]2COc3ccc(C)cc3[C@@H]2N2C(=O)CN(Cc3ccc(Cl)cc3)C(=O)[C@@]12C	none
Cc1ccc(C2CC(c3ccccc3)=NN2C(=S)Nc2ccccc2)o1 (stereo not given)	PRMT1 inh 50.6 | PRMT1 confirm inactive
O=[N+]([O-])c1ccc(CN2[C@H](COCc3ccccc3)C=CS2(=O)=O)cc1	none (no result: HTRA1 inh)
C[C@H]1[C@@H](OC(=O)N2CCCC2)CC[C@@]23CCCN2C(=O)CCC[C@@H]13	none (no result: HTRA1 inh, TCR CD3 inh)
CCOC(=O)C1=C(COC(=O)C2CC(=O)N(c3ccccc3CC)C2)NC(=O)NC1C (stereo not given)	none
O=C(CSc1ccccn1)N1CCN(c2ccccc2)CC1	none (no result: SIAE inh, PRMT1 inh, ABHD4 inh, TCR CD3 inh)
CCC(=O)N(C)/C=C1\Sc2ccccc2C1=O	PRMT1 inh 55.8 | PRMT1 confirm 44.6
CSC1=NS(=O)(=O)c2c(C)nn(C)c2S1	PRMT1 inh 99.7 | PRMT1 confirm 76.3
CN1C(=O)CS(=O)c2ccc(C(=O)NC3CC3)cc21 (stereo not given)	PRMT1 inh 37.1 | PRMT1 confirm inactive
CC1(C)CC(=O)C(CS(=O)(=O)c2ccccc2)=C(O)C1	PRMT1 inh 27.2 | PRMT1 confirm 22.2
CCOC(=O)C1CSc2[nH]c(=O)sc2C1c1ccccc1 (stereo not given)	PRMT1 inh 31.2 | PRMT1 confirm inactive
COc1ccc(CN2C(=O)[C@]3(NCCc4c3[nH]c3ccc(OC)cc43)c3cc(Br)ccc32)cc1	none (no result: HTRA1 inh, TCR CD3 inh)
CC(C)C(=O)N=C1NC(=O)CS1	PRMT1 inh 55.3 | PRMT1 confirm 35.4
